In ChEMBL document CHEMBL1949495, “Synthesis and cytotoxicity evaluation of biaryl-based chalcones and their potential in TNFα-induced nuclear factor-κB activation inhibition” (Eur J Med Chem, 2012):

tested on: MCF7; assay: Cytotoxicity against human MCF7 cells assessed as total cell protein after 48 hrs by SRB assay; type: functional, cell-based; settings: MCF7, 48 h
Summary of the method: (§1)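 Cells kept in RPMI-1640 with 2 mM glutamine, 10% FBS, penicillin/streptomycin, 37 °C, 5% CO2. Seeded 5000 cells/well, grown 24 h, then serial dilutions from 10 mM DMSO stocks added in medium (final DMSO 0.5%), triplicate, 48 h. TCA fixation at 4 °C for 1 h, 0.4% SRB stain, dye solubilized in 10 mM Tris pH 10.4, OD 515 nm. IC50 by nonlinear regression of % control viability vs log concentration; experiments repeated at least twice.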

SMILES	IC50 [µM]
COc1cc(/C=C/C(=O)c2ccc(N)c(-c3ccc(F)cc3)c2)cc(OC)c1OC	9.03
COc1ccc(/C=C/C(=O)c2cccc(-c3cccc(F)c3)c2)cc1OC	4.62
COc1ccc(/C=C/C(=O)c2ccc(N)c(-c3ccc(F)cc3)c2)cc1OC	15
COc1ccc(/C=C/C(=O)c2ccc(NC(C)=O)c(-c3ccc(F)cc3)c2)cc1OC	15
COc1ccc(-c2cc(C(=O)/C=C/c3ccc(F)cc3)ccc2N)cc1OC	19.4
COc1ccc(-c2cc(C(=O)/C=C/c3cc(OC)c(OC)c(OC)c3)ccc2N)cc1OC	6.58
COc1ccc(/C=C/C(=O)c2cccc(-c3ccc(F)cc3)c2)cc1OC	11.6
COc1ccc(/C=C/C(=O)c2ccc(N)c(-c3ccc(OC)c(OC)c3)c2)c(OC)c1	6.49
O=C(/C=C/c1cccc(-c2ccc(F)cc2)c1)c1ccc(F)cc1	14.1
O=C(/C=C/c1ccc(Cl)cc1)c1cccc(-c2cccc(F)c2)c1	18.2
O=C(/C=C/c1cccc(Br)c1)c1cccc(-c2cccc(F)c2)c1	12.7

tested on: A549; assay: Cytotoxicity against human A549 cells assessed as total cell protein after 48 hrs by SRB assay; type: functional, cell-based; settings: A549, 48 h; summary of the method: as §1

SMILES	IC50 [µM]
COc1ccc(/C=C/C(=O)c2cccc(Br)c2)cc1	34.2
COc1ccc(/C=C/C(=O)c2ccc(N)c(-c3ccc(F)cc3)c2)cc1O	0.94
COc1ccc(/C=C/C(=O)c2cccc(-c3cccc(F)c3)c2)cc1O	0.5
COc1ccc(/C=C/C(=O)c2cccc(Br)c2)cc1O	5.88
COc1cc(/C=C/C(=O)c2ccc(N)c(-c3ccc(F)cc3)c2)cc(OC)c1OC	6.07
COc1ccc(/C=C/C(=O)c2cccc(-c3ccc(F)nc3)c2)cc1O	2.06
COc1ccc(/C=C/C(=O)c2cccc(-c3cccc(F)c3)c2)cc1OC	1.94
COc1ccc(/C=C/C(=O)c2ccc(N)c(-c3ccc(F)cc3)c2)cc1OC	8.63
COc1ccc(/C=C/C(=O)c2ccc(NC(C)=O)c(-c3ccc(F)cc3)c2)cc1OC	7.38
COc1ccc(-c2cc(C(=O)/C=C/c3ccc(F)cc3)ccc2N)cc1OC	18
COc1ccc(-c2cc(C(=O)/C=C/c3cc(OC)c(OC)c(OC)c3)ccc2N)cc1OC	4.62
COc1ccc(/C=C/C(=O)c2cccc(-c3ccc(F)cc3)c2)cc1OC	11.8
COc1ccc(/C=C/C(=O)c2ccc(N)c(-c3ccc(OC)c(OC)c3)c2)c(OC)c1	2.21
COc1ccc(/C=C/C(=O)c2cccc(Br)c2)cc1OC	9.43
O=C(/C=C/c1cccc(-c2ccc(F)cc2)c1)c1ccc(F)cc1	12.2
O=C(/C=C/c1ccc(Cl)cc1)c1cccc(-c2cccc(F)c2)c1	15.4
O=C(/C=C/c1cccc(Br)c1)c1cccc(-c2cccc(F)c2)c1	9.12

tested on: not listed separately; assay: Cytotoxicity against human CNE2 cells assessed as total cell protein after 48 hrs by SRB assay; type: functional, cell-based; settings: CNE-2, 48 h; summary of the method: as §1

SMILES	IC50 [µM]
COc1cc(/C=C/C(=O)c2ccc(N)c(-c3ccc(F)cc3)c2)cc(OC)c1OC	4.6
COc1ccc(/C=C/C(=O)c2cccc(-c3cccc(F)c3)c2)cc1OC	0.77
COc1ccc(/C=C/C(=O)c2ccc(N)c(-c3ccc(F)cc3)c2)cc1OC	3.51
COc1ccc(/C=C/C(=O)c2ccc(NC(C)=O)c(-c3ccc(F)cc3)c2)cc1OC	2.74
COc1ccc(-c2cc(C(=O)/C=C/c3ccc(F)cc3)ccc2N)cc1OC	7.93
COc1ccc(-c2cc(C(=O)/C=C/c3cc(OC)c(OC)c(OC)c3)ccc2N)cc1OC	4.33
COc1ccc(/C=C/C(=O)c2cccc(-c3ccc(F)cc3)c2)cc1OC	5.55
COc1ccc(/C=C/C(=O)c2ccc(N)c(-c3ccc(OC)c(OC)c3)c2)c(OC)c1	8.34
O=C(/C=C/c1cccc(-c2ccc(F)cc2)c1)c1ccc(F)cc1	7.39
O=C(/C=C/c1ccc(Cl)cc1)c1cccc(-c2cccc(F)c2)c1	9.06
O=C(/C=C/c1cccc(Br)c1)c1cccc(-c2cccc(F)c2)c1	6.55

tested on: HepG2; assay: Cytotoxicity against human HepG2 cells assessed as total cell protein after 48 hrs by SRB assay; type: functional, cell-based; settings: HepG2, 48 h; summary of the method: as §1

SMILES	IC50 [µM]
COc1cc(/C=C/C(=O)c2ccc(N)c(-c3ccc(F)cc3)c2)cc(OC)c1OC	4.21
COc1ccc(/C=C/C(=O)c2cccc(-c3cccc(F)c3)c2)cc1OC	1.17
COc1ccc(/C=C/C(=O)c2ccc(N)c(-c3ccc(F)cc3)c2)cc1OC	3.78
COc1ccc(/C=C/C(=O)c2ccc(NC(C)=O)c(-c3ccc(F)cc3)c2)cc1OC	5.63
COc1ccc(-c2cc(C(=O)/C=C/c3ccc(F)cc3)ccc2N)cc1OC	8.96
COc1ccc(-c2cc(C(=O)/C=C/c3cc(OC)c(OC)c(OC)c3)ccc2N)cc1OC	2.68
COc1ccc(/C=C/C(=O)c2cccc(-c3ccc(F)cc3)c2)cc1OC	5.37
COc1ccc(/C=C/C(=O)c2ccc(N)c(-c3ccc(OC)c(OC)c3)c2)c(OC)c1	2.13
O=C(/C=C/c1cccc(-c2ccc(F)cc2)c1)c1ccc(F)cc1	12.3
O=C(/C=C/c1ccc(Cl)cc1)c1cccc(-c2cccc(F)c2)c1	10.4
O=C(/C=C/c1cccc(Br)c1)c1cccc(-c2cccc(F)c2)c1	6.98

tested on: SW480; assay: Cytotoxicity against human SW480 cells assessed as total cell protein after 48 hrs by SRB assay; type: functional, cell-based; settings: SW480, 48 h; summary of the method: as §1

SMILES	IC50 [µM]
COc1cc(/C=C/C(=O)c2ccc(N)c(-c3ccc(F)cc3)c2)cc(OC)c1OC	6.12
COc1ccc(/C=C/C(=O)c2cccc(-c3cccc(F)c3)c2)cc1OC	2.97
COc1ccc(/C=C/C(=O)c2ccc(N)c(-c3ccc(F)cc3)c2)cc1OC	6.64
COc1ccc(/C=C/C(=O)c2ccc(NC(C)=O)c(-c3ccc(F)cc3)c2)cc1OC	5.35
COc1ccc(-c2cc(C(=O)/C=C/c3ccc(F)cc3)ccc2N)cc1OC	14.7
COc1ccc(-c2cc(C(=O)/C=C/c3cc(OC)c(OC)c(OC)c3)ccc2N)cc1OC	5.63
COc1ccc(/C=C/C(=O)c2cccc(-c3ccc(F)cc3)c2)cc1OC	6.49
COc1ccc(/C=C/C(=O)c2ccc(N)c(-c3ccc(OC)c(OC)c3)c2)c(OC)c1	9.3
O=C(/C=C/c1cccc(-c2ccc(F)cc2)c1)c1ccc(F)cc1	13.5
O=C(/C=C/c1ccc(Cl)cc1)c1cccc(-c2cccc(F)c2)c1	16.9
O=C(/C=C/c1cccc(Br)c1)c1cccc(-c2cccc(F)c2)c1	8.61
